Key:
[1] = Inhibition of in vitro tumor cell growth of […], melanoma; format: functional; settings: Homo sapiens
HCT-116 = test: Inhibition of in vitro tumor cell growth of HCT116, colon cancer cell line; format: functional; settings: Homo sapiens
SF-268 = test: Inhibition of in vitro tumor cell growth of SF-268, CNS tumor cell line; format: functional; settings: Homo sapiens
Tubulin alpha chain [2] = target: T1, Tubulin alpha chain (Sus scrofa, UniProt P02550); test: (§1) Inhibition of tubulin polymerization. (ITP)
T1 sequence (P02550 whole entry, looked up): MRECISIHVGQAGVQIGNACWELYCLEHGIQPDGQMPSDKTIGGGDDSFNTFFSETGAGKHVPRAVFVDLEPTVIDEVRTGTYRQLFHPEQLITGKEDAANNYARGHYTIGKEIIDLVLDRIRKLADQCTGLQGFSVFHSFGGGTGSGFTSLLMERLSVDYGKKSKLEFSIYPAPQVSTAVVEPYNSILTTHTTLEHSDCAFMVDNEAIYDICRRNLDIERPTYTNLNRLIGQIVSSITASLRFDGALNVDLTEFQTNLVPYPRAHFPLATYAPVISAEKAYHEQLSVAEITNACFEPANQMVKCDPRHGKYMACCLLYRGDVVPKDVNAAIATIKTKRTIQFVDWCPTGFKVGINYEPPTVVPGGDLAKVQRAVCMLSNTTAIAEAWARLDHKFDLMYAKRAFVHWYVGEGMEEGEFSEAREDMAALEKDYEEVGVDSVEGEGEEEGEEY
How it was run: (§2)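 Tubulin polymerization inhibition, with reaction mixtures containing 10 μM tubulin. Result given as IC50.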

SF-295 = test: Inhibition of in vitro tumor cell growth of SF-295, CNS tumor cell line; format: functional; settings: Homo sapiens
RXF 393 = test: Inhibition of in vitro tumor cell growth of RXF-393, renal cancer cell line; format: functional; settings: Homo sapiens
K562 = test: Inhibition of in vitro tumor cell growth of K-562, leukemia cell line; format: functional; settings: Homo sapiens
OVCAR-3 = test: Inhibition of in vitro tumor cell growth of OVCAR-3,ovarian cancer cell line; format: functional; settings: Homo sapiens
NCI-H226 = test: Inhibition of tumor cell growth of NCI-H226, non-small-cell lung cell line; format: functional; settings: Homo sapiens
Tubulin alpha chain [3] = target: T1, Tubulin alpha chain; test: Inhibition of tubulin polymerization (ITP); how it was run: as §2
[4] = target: Tubulin alpha chain (Sus scrofa) (UniProt P02550); test: as §1; how it was run: as §2
Tubulin alpha chain (Sus scrofa), sequence (P02550 whole entry, looked up): as above

Row | SMILES | GI50 (HCT-116) | IC50 (Tubulin alpha chain [2]) | GI50 (K562) | GI50 (OVCAR-3) | GI50 (NCI-H226) | IC50 (Tubulin alpha chain [3]) | IC50 [4] | GI50 [1] | GI50 (SF-268) | GI50 (SF-295) | GI50 (RXF 393)
1 | Cn1c(-c2ccccc2)cc(=O)c2ccccc21 | – | > 40 µM | – | – | – | – | – | – | – | – | –
2 | O=c1cc(-c2ccccc2F)[nH]c2cc3c(cc12)OCO3 | – | – | – | – | – | 0.68 µM | – | 0.0209 µM | – | – | –
3 | CCOC(=O)COc1cc(-c2ccccc2F)nc2cc3c(cc12)OCO3 | 72.4 µM | > 40 µM | 38 µM | – | > 100 µM | – | – | 72.4 µM | > 100 µM | > 100 µM | > 100 µM
4 | Oc1cc(-c2ccccc2)nc2ccccc12 | – | – | – | – | – | 7.3 µM | – | – | – | – | –
5 | O=c1cc(-c2ccccc2F)[nH]c2ccc(N3CCCC3)cc12 | – | – | 0.0324 µM | – | – | – | 460 nM | < 0.01 µM | 0.0389 µM | – | < 0.01 µM
6 | O=C(O)CCCOc1cc(-c2ccccc2F)nc2cc3c(cc12)OCO3 | – | 12 µM | – | – | – | – | – | – | – | – | –

Second part, led by results:

Row | GI50 (HCT-116) | IC50 (Tubulin alpha chain [2]) | GI50 (K562) | GI50 (OVCAR-3) | GI50 (NCI-H226) | IC50 (Tubulin alpha chain [3]) | IC50 [4] | SMILES | GI50 [1] | GI50 (SF-268) | GI50 (SF-295) | GI50 (RXF 393)
7 | > 100 µM | > 40 µM | – | – | – | – | – | CCOC(=O)CCCOc1cc(-c2ccccc2F)nc2cc3c(cc12)OCO3 | 57.5 µM | > 100 µM | – | –
8 | > 100 µM | > 20 µM | > 100 µM | > 100 µM | > 100 µM | – | – | O=C(O)COc1cc(-c2ccccc2F)nc2cc3c(cc12)OCO3 | > 100 µM | > 100 µM | > 100 µM | > 100 µM
9 | 5.5 µM | – | 56.2 µM | 21.4 µM | 16.6 µM | – | – | Fc1ccccc1-c1cc(S)c2cc3c(cc2n1)OCO3 | 4.07 µM | 20 µM | 11.7 µM | 29.5 µM
10 | – | 5 µM | – | – | – | – | – | O=c1[nH]c(/C=C/c2ccccc2)nc2ccccc12 | – | – | – | –

Reference: ChEMBL document CHEMBL1134685, “Antitumor Agents. 211. Fluorinated 2-phenyl-4-quinolone derivatives as antimitotic antitumor agents” (J Med Chem, 2001)
